Source: ChEMBL document CHEMBL3243989, “Antibacterial N-[omega, omega'-bis(alicyclic and aryl)-sec-alkyl]poly(methylene)triamine and -tetramine hydrochloride salts” (J Med Chem, 1979)
Active and inactive are the calls of the source. The rule behind the calls is not given here.

Experiments:
[1] = Metal chelate stability constant of the compound assessed as copper ion complex formation; format: physicochemical
Escherichia coli = assay: Antibacterial activity against Escherichia coli MB2884 assessed as growth inhibition; format: functional
In short: (§1)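 MIC (µg/mL) by in vitro growth inhibition in an assay system at pH 7.4. Tetracycline was run routinely to check medium, incubation conditions and inoculum virility.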

Streptococcus pyogenes = assay: Antibacterial activity against Streptococcus pyogenes assessed as growth inhibition at 2 to 8 ug/mL; format: functional, organism-based
Pasteurella multocida = assay: Antibacterial activity against Pasteurella multocida MB7 assessed as growth inhibition at 2 to 8 ug/mL; format: functional, organism-based
Klebsiella aerogenes = assay: Antibacterial activity against Klebsiella aerogenes MB1503 assessed as growth inhibition; format: functional; in short: as §1
Staphylococcus aureus [2] = assay: Antibacterial activity against Staphylococcus aureus MB2865 assessed as growth inhibition; format: functional; in short: as §1
Proteus vulgaris = assay: Antibacterial activity against Proteus vulgaris MB838 assessed as growth inhibition at 200 ug/mL; format: functional, organism-based
[3] = tested on: Bordetella bronchiseptica; assay: Antibacterial activity against Bordetella bronchiseptica MB905 assessed as growth inhibition; format: functional; in short: as §1
Salmonella = assay: Antibacterial activity against Salmonella schottmuelleri MB2837 assessed as growth inhibition; format: functional; in short: as §1
Bacillus subtilis = assay: Antibacterial activity against Bacillus subtilis MB964 assessed as growth inhibition; format: functional; in short: as §1
[4] = tested on: Corynebacterium pseudodiphtheriticum; assay: Antibacterial activity against Corynebacterium pseudodiphtheriticum assessed as growth inhibition at 15 ug/mL; format: functional, organism-based
Pseudomonas aeruginosa [5] = assay: Antibacterial activity against Pseudomonas aeruginosa MB418 assessed as growth inhibition; format: functional; in short: as §1
Staphylococcus aureus [6] = assay: Antibacterial activity against Staphylococcus aureus MB108 assessed as growth inhibition; format: functional; in short: as §1
Pseudomonas aeruginosa [7] = assay: Antibacterial activity against Pseudomonas aeruginosa MB2245 assessed as growth inhibition; format: functional; in short: as §1
[8] = tested on: Bordetella bronchiseptica; assay: Antibacterial activity against Bordetella bronchiseptica MB3551 assessed as growth inhibition; format: functional; in short: as §1
[9] = Lipophilicity, log P of the compound; details: octanol/water
[10] = tested on: Corynebacterium pseudodiphtheriticum; assay: Antibacterial activity against Corynebacterium pseudodiphtheriticum assessed as growth inhibition at 2 to 8 ug/mL; format: functional, organism-based

With NCCNCCCNCCN as the compound, how does the “log K” value [1] read?
The value was 23.9.

Which results are given for CC(C)(C)c1ccc(CCCC(CCCc2ccc(C(C)(C)C)cc2)NCCCNCCCNCCCN)cc1.Cl?
MIC (Escherichia coli): > 200 µg/mL; growth inhibition (GI) (Streptococcus pyogenes): Active; growth inhibition (GI) (Pasteurella multocida): Active; MIC (Klebsiella aerogenes): > 200 µg/mL; MIC (Staphylococcus aureus [2]): 20 µg/mL; growth inhibition (GI) (Proteus vulgaris): inactive; MIC [3]: 20 µg/mL; MIC (Salmonella): 15 µg/mL; MIC (Bacillus subtilis): 10 µg/mL; growth inhibition (GI) [4]: Active; MIC (Pseudomonas aeruginosa [5]): 80 µg/mL; MIC (Staphylococcus aureus [6]): 30 µg/mL; MIC (Pseudomonas aeruginosa [7]): 100 µg/mL; MIC [8]: 30 µg/mL

Which “log K” value [1] does the source give for NCCCNCCCN [NORSPERMIDINE] here?
The value was 14.2.

For NCCNCCNCCN [TRIENTINE], which logP [9] is on record?
Its logP is -0.82.

What does the source list for CC1(C)C2CCC(C2)C1CCC(CCC1C2CCC(C2)C1(C)C)NCCCNCCCNCCCN.Cl (centres undefined)?
MIC (Escherichia coli): 10 µg/mL; growth inhibition (GI) [10]: inactive; growth inhibition (GI) (Streptococcus pyogenes): Active; growth inhibition (GI) (Pasteurella multocida): Active; MIC (Klebsiella aerogenes): 30 µg/mL; MIC (Staphylococcus aureus [2]): 8 µg/mL; growth inhibition (GI) (Proteus vulgaris): inactive; MIC [3]: 2 µg/mL; MIC (Salmonella): 6 µg/mL; MIC (Bacillus subtilis): 2 µg/mL; MIC (Pseudomonas aeruginosa [5]): 8 µg/mL; MIC (Staphylococcus aureus [6]): 15 µg/mL; MIC (Pseudomonas aeruginosa [7]): 8 µg/mL; MIC [8]: 2 µg/mL

For Cl.NCCCNCCCNC(CCC1CCCC1)CCC1CCCC1, which MIC (Escherichia coli) is on record?
The MIC was 30 µg/mL.

What about the “growth inhibition (GI)” value [10] of the same compound?
The value was “inactive”.

What about the “growth inhibition (GI)” value (Streptococcus pyogenes) of the same compound?
Its value is “Active”.

What about the “growth inhibition (GI)” value (Pasteurella multocida) of the same compound?
Its value is “Active”.

What about the MIC (Klebsiella aerogenes) of the same compound?
Its MIC is 15 µg/mL.

What about the MIC (Staphylococcus aureus [2]) of the same compound?
The MIC was 15 µg/mL.

And the “growth inhibition (GI)” value (Proteus vulgaris)?
The value was “inactive”.

And the MIC [3]?
Its MIC is 4 µg/mL.

What about the MIC (Salmonella) of the same compound?
Its MIC is 8 µg/mL.

And the MIC (Bacillus subtilis)?
The MIC was 6 µg/mL.

What about the MIC (Pseudomonas aeruginosa [5]) of the same compound?
Its MIC is 60 µg/mL.

And the MIC (Staphylococcus aureus [6])?
The MIC was 20 µg/mL.

And the MIC (Pseudomonas aeruginosa [7])?
Its MIC is 30 µg/mL.

What about the MIC [8] of the same compound?
Its MIC is 4 µg/mL.

Which results are given for Cl.NCCCNCCCNC(CCCC1CC=CCC1)CCCC1CC=CCC1 (centres undefined)?
MIC (Escherichia coli): 10 µg/mL; growth inhibition (GI) [10]: inactive; growth inhibition (GI) (Streptococcus pyogenes): Active; growth inhibition (GI) (Pasteurella multocida): Active; MIC (Klebsiella aerogenes): 6 µg/mL; MIC (Staphylococcus aureus [2]): 10 µg/mL; growth inhibition (GI) (Proteus vulgaris): inactive; MIC [3]: 2 µg/mL; MIC (Salmonella): 4 µg/mL; MIC (Bacillus subtilis): 4 µg/mL; MIC (Pseudomonas aeruginosa [5]): 20 µg/mL; MIC (Staphylococcus aureus [6]): 6 µg/mL; MIC (Pseudomonas aeruginosa [7]): 15 µg/mL; MIC [8]: 4 µg/mL
